Results taken from ChEMBL document CHEMBL4376875, “Synthesis and Biological Evaluation of B-Cell Lymphoma 6 Inhibitors of N-Phenyl-4-pyrimidinamine Derivatives Bearing Potent Activities against Tumor Growth” (J Med Chem, 2020).
Active and inactive are the calls of the source. The rule behind the calls is not given here.

Columns and labels:
[1] = system: Toledo; test: Effect on CDKN1A mRNA expression in BCL6-negative human Toledo cells at 1.25 to 5 uM incubated for 24 hrs by RT-PCR analysis; type: functional, cell-based
In short: (§1)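 Toledo cells (BCL6-independent) were exposed to 1.25, 2.50 or 5.00 μM for 24 h, then mRNA was collected. Target-gene transcripts were quantified by real-time quantitative PCR against vehicle control.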

[2] = system: Toledo; test: Effect on CD80 mRNA expression in BCL6-negative human Toledo cells at 1.25 to 5 uM incubated for 24 hrs by RT-PCR analysis; type: functional, cell-based; in short: as §1
[3] = system: SUD4; test: Antiproliferative activity against human SUDHL4 cells assessed as reduction in cell viability incubated for 72 hrs by CCK8 assay; settings: SU-DHL-4, 72 h
[4] = system: Farage; test: Antiproliferative activity against human Farage cells assessed as reduction in cell viability incubated for 72 hrs by CCK8 assay
[5] = system: Toledo; test: Antiproliferative activity against BCL6-negative human Toledo cells assessed as reduction in cell viability incubated for 72 hrs by CCK8 assay
[6] = system: NCM460; test: Cytotoxicity against human NCM460 cells assessed as reduction in cell viability incubated for 72 hrs by CCK8 assay; settings: NCM460, 72 h
[7] = system: PNT1A; test: Cytotoxicity against human PNT1A cells assessed as reduction in cell viability incubated for 72 hrs by CCK8 assay
[8] = system: SUD4; test: Antiproliferative activity against human SUDHL4 cells assessed as reduction in living cells incubated for 48 hrs by Edu based flow cytometry analysis; type: functional, cell-based
In short: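 SUDHL4 cells were treated for 48 h, then pulsed with 10 μM EdU for 2 h, fixed, permeabilized and stained with EdU/Alexa Fluor Azide 488 for 30 min. Living and S-phase cells were counted by flow cytometry. Triplicate.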

[9] = system: SUD4; test: Induction of apoptosis in human SUDHL4 cells assessed as late apoptotic cells at 0.625 uM incubated for 48 hrs by annexin V-FITC and propidium iodide staining based flow cytometry analysis (reference value: 1.39%); type: functional
[10] = system: SUD4; test: Induction of apoptosis in human SUDHL4 cells assessed as late apoptotic cells at 2.5 uM incubated for 48 hrs by annexin V-FITC and propidium iodide staining based flow cytometry analysis (reference value: 1.39%); type: functional
[11] = system: SUD4; test: Induction of apoptosis in human SUDHL4 cells assessed as early apoptotic cells at 1.25 uM incubated for 48 hrs by annexin V-FITC and propidium iodide staining based flow cytometry analysis (reference value: 2.62%); type: functional
[12] = system: SUD4; test: Induction of apoptosis in human SUDHL4 cells incubated for 48 hrs by annexin V-FITC and propidium iodide staining based flow cytometry analysis; type: functional, cell-based
[13] = system: Mus musculus; test: In vivo inhibition of GC formation in NP-CGG immunized C57BL/6 mouse assessed as proportion of Tfh cells (CXCR5+PD1+CD4+) at 10 mg/kg, iv administered 3 days once for 12 days starting from 2 days after NP-CGG addition by flow cytometry analysis (reference value: 2.25%); type: functional; set-up: scale not given: the % may be the effect or the level left
[14] = system: SUD4; test: Antitumor activity against human SUDHL4 cells xenografted in SCID mouse assessed as reduction in tumor growth at 5 mg/kg, iv administered 3 days once for 15 days and measured every 3 days; type: functional, organism-based
In short: (§2)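 Male SCID mice, 6 weeks old, received 1 × 10⁷ SUDHL4 cells s.c. At about 100 mm³, mice were randomized (n = 7) to vehicle (20% 2-hydroxypropyl-β-cyclodextrin) or 5 or 10 mg/kg every 3 days i.v. for 15 days. Body weight and caliper volume (L × W² × 0.52) were recorded every 3 days. At sacrifice, tissues were fixed in 4% paraformaldehyde and paraffin-embedded for H&E or Ki67 IHC. Tumor mRNA was assayed by qPCR.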

[15] = Toxicity in SCID mouse xenografted with human SUDHL4 cells assessed as reduction in body weight at 5 to 10 mg/kg, iv administered 3 days once for 15 days and measured every 3 days; type: organism-based; settings: in vivo; in short: as §2
[16] = Toxicity in SCID mouse xenografted with human SUDHL4 cells assessed as adverse effect on heart morphology at 5 to 10 mg/kg, iv administered 3 days once for 15 days by H and E staining analysis; type: organism-based; settings: in vivo; in short: as §2
[17] = Toxicity in SCID mouse xenografted with human SUDHL4 cells assessed as adverse effect on liver morphology at 5 to 10 mg/kg, iv administered 3 days once for 15 days by H and E staining analysis; type: organism-based; settings: in vivo; in short: as §2
[18] = Toxicity in SCID mouse xenografted with human SUDHL4 cells assessed as adverse effect on spleen morphology at 5 to 10 mg/kg, iv administered 3 days once for 15 days by H and E staining analysis; type: organism-based; settings: in vivo; in short: as §2
[19] = Toxicity in SCID mouse xenografted with human SUDHL4 cells assessed as adverse effect on kidney morphology at 5 to 10 mg/kg, iv administered 3 days once for 15 days by H and E staining analysis; type: organism-based; settings: in vivo; in short: as §2
[20] = system: SUD4; test: Antitumor activity against human SUDHL4 cells xenografted in SCID mouse assessed as reduction in Ki67 expression in tumor at 5 mg/kg, iv administered 3 days once for 15 days by Ki67-staining based immunohistochemistry; type: functional, organism-based; in short: as §2
[21] = system: Mus musculus; test: Upregulation of CD69 mRNA expression in SCID mouse xenografted with human SUDHL4 cells at 5 to 10 mg/kg, iv administered 3 days once for 15 days by qPCR analysis; type: functional, organism-based; in short: as §2
[22] = system: Mus musculus; test: Upregulation of ATR mRNA expression in SCID mouse xenografted with human SUDHL4 cells at 5 to 10 mg/kg, iv administered 3 days once for 15 days by qPCR analysis; type: functional, organism-based; in short: as §2
[23] = Metabolic stability in human liver microsomes assessed as intrinsic clearance per mg of protein; type: ADME, Microsome; settings: read-out: CLH
In short: (§3)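 Incubation with human liver microsomes. Intrinsic clearance was scaled to liver using 45 mg microsomal protein per g liver and 20 g liver per kg body weight. Half-life was also determined.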

[24] = Metabolic stability in human liver assessed as intrinsic clearance; type: ADME, tissue-based; settings: read-out: CLH; in short: as §3
[25] = Metabolic stability in human liver microsomes assessed as compound remaining measured after 60 mins; type: ADME, Microsome; settings: read-out: Stability
[26] = Protein binding in human plasma; type: ADME, cell-free; settings: read-out: PPB (converted)
In short: (§4)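 Human plasma protein binding was measured by a contract laboratory.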

[27] = Protein binding in human plasma assessed as unbound fraction; type: ADME, cell-free; in short: as §4
[28] = species: Mus musculus; settings: C57BL/6, 10 mg/kg
[29] = system: Farage; settings: Homo sapiens, 0.25 to 2 uM
[30] = system: Toledo; settings: Homo sapiens, 0.25 to 2 uM
[31] = species: Mus musculus; settings: C57BL/6, 10 mg/kg; remark: listed apart in the source
[32] = system: SUD4; test: Antiproliferative activity against human SUDHL4 cells assessed as living cells and S phase cells at 2.5 uM incubated for 48 hrs by Edu based flow cytometry analysis (reference value: 48.3%)
[33] = system: SUD4; test: Antiproliferative activity against human SUDHL4 cells assessed as living cells and S phase cells at 0.625 uM incubated for 48 hrs by Edu based flow cytometry analysis (reference value: 48.3%)

COc1cc(Nc2nc(N3C[C@@H](C)N[C@@H](C)C3)ncc2F)ccc1NC(=O)c1ccc(C2=CCCC2)s1
Activity [1]: inactive | Activity [2]: inactive | IC50 [3]: 0.92 µM | IC50 [4]: 1.26 µM | IC50 [5]: 3.25 µM | IC50 [6]: 32.4 µM | IC50 [7]: 8.13 µM | Activity [8]: Dose-dependent effect | Activity [9]: 3.35% | Activity [10]: 67.3% | Activity [11]: 3.57% | Activity [12]: Dose-dependent effect | Activity [13]: 0.99% | Activity [14]: Active | Activity [15]: Non-Toxic | Activity [16]: Non-Toxic | Activity [17]: Non-Toxic | Activity [18]: Non-Toxic | Activity [19]: Non-Toxic | Activity [20]: Active | Activity [21]: Active | Activity [22]: Active | microsomal CLint [23]: < 9.6 µL/min/mg | CLint scaled [24]: < 38 mL/min/kg | remaining at 1 h [25]: 102% | fraction unbound [26]: 0.076 | fraction unbound [27]: 0.076 | inhibition [28]: Active | inhibition [29]: inactive | inhibition [30]: inactive | inhibition [31]: Active | Activity [32]: 6.6% | Activity [33]: 27.3%
